The record followed here is ChEMBL document CHEMBL4825676, “Design and biological evaluation of cinnamic and phenylpropionic amide derivatives as novel dual inhibitors of HIV-1 protease and reverse transcriptase” (Eur J Med Chem, 2021).

Assay [1] deals with Human immunodeficiency virus 1. In words: Antiviral activity against HIV1 NL4-3 Env-deficient VSV-G pseudotyped virus infected in human SUP-T1 cells assessed as inhibition of late stage viral production when host cells were infected with compound pretreated viral particles at 10 uM measured after 48 hrs by luciferase assay relative to control. To be noted: Human immunodeficiency virus 1, NL4-3, SUP-T1. It is filed as functional. Summed up:
(§1)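 Late-stage assay: VSV-G pseudotyped HIV-1 was made by co-transfecting 293T cells with pNL4-3-E⁻R⁻ (or DRV-resistant variants) plus pHCMV-G. Inhibitors in DMSO were added to the medium 5 h post-transfection. After 48 h at 37 °C, supernatant virus infected SupT1 cells for 48 h, and luciferase was read in the newly infected cells. Quintuplicate; inhibition at one fixed concentration and EC50.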

Assay [2] has as its target Human immunodeficiency virus type 1 protease (Human immunodeficiency virus 1, UniProt Q72874). Put plainly: Inhibition of wild type HIV1 protease expressed in Escherichia coli using Arg-Glu (EDANS)-Ser-Gln-Asn-Tyr-Pro-Ile-Val-Gln-Lys(DABCYL)-Arg as substrate preincubated for 20 to 30 mins followed by substrate addition and measured for 10 mins by FRET assay. Summed up: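 Recombinant HIV-1 PR was expressed in E. coli and purified. It was mixed with inhibitor (DMSO stock) for 20–30 min at room temperature before addition of the EDANS/DABCYL-labelled peptide. Buffer: 0.1 M sodium acetate, 1 M NaCl, 1 mM EDTA, 1 mM DTT, 2% DMSO, 1 mg/mL BSA, pH 4.7. Triplicate; mean of three independent experiments.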

Assay [3] relates to Human immunodeficiency virus 1. In words: Antiviral activity against HIV1 NL4-3 VSV-G pseudotyped virus infected in human SUP-T1 cells assessed as inhibition of early stage viral production at 10 uM measured after 48 hrs by luciferase assay relative to control. It is filed as functional. The following applies: Human immunodeficiency virus 1, NL4-3, SUP-T1. Summed up:
(§2)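 Early-stage assay: SupT1 cells (1 × 10⁵/mL) were infected with VSV-G-pseudotyped HIV-1(NL4-3), and compounds were added afterward, with final DMSO held at 1% (v/v). After 48 h the cells were lysed and firefly luciferase activity was measured. Quintuplicate; inhibition at one fixed concentration and EC50.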

Assay [4] has as its system Human immunodeficiency virus 1. In words: Antiviral activity against HIV1 NL4-3 Env-deficient VSV-G pseudotyped virus infected in human SUP-T1 cells assessed as inhibition of late stage viral production when host cells were infected with compound pretreated viral particles measured after 48 hrs by luciferase assay. The assay is classed as functional, organism-based. The following applies: Human immunodeficiency virus 1, NL4-3, SUP-T1. In short, it runs like this:
as §1

Assay [5] can be described thus: Ratio of antiviral activity against HIV1 NL4-3 Env-deficient VSV-G pseudotyped virus infected in human SUP-T1 cells assessed as inhibition of late stage viral production when host cells were infected with compound pretreated viral particles to antiviral activity against HIV1 NL4-3 VSV-G pseudotyped virus infected in human SUP-T1 cells assessed as inhibition of early stage viral production. It is filed as functional, Human immunodeficiency virus 1. Summed up:
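Ratio taken from single-round VSV-G pseudotyped HIV-1(NL4-3) luciferase assays in SupT1 cells (quintuplicate). It is late-stage inhibition (compound given to producer 293T cells after transfection) divided by early-stage inhibition (compound added after SupT1 infection), or the reverse.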

Assay [6] deals with Human immunodeficiency virus type 1 reverse transcriptase (Human immunodeficiency virus 1, UniProt Q72547). Put plainly: Inhibition of wild type HIV-1 NL4-3 reverse transcriptase using random mRNA as template and GADPH as primer measured at 42 degreeC for 5 mins, 95 degreeC for 10sec and 60 degreeC for 60 sec by qRT-PCR analysis. Background: Quantitative PCR measures a nucleic acid by following its amplification.

Assay [7] concerns Human immunodeficiency virus 1. Put plainly: Antiviral activity against HIV1 NL4-3 VSV-G pseudotyped virus infected in human SUP-T1 cells assessed as inhibition of early stage viral production measured after 48 hrs by luciferase assay. The assay is classed as functional, organism-based. The following applies: Human immunodeficiency virus 1, NL4-3, SUP-T1, 48 h. In short, it runs like this: as §2

A word on the inhibition: it is the drop in the measured response relative to a control, in per cent. The term IC50 denotes the concentration that inhibits the measured activity by half. The EC50 is the midpoint of the concentration-response curve.

As to `COc1cc(/C=C/C(=O)N[C@@H](Cc2ccccc2)[C@H](O)CN(CC(C)C)S(=O)(=O)c2ccc(N)cc2)cc(OC)c1O`, the inhibition at 10 µM is 30% in assay [1] and 14% in assay [3]. The IC50 in assay [2] came out at 0.144 µM; in assay [6], 0.0015 µM. Further, the EC50 worked out at 37.4 µM in assay [4] and 68 µM in assay [7]. The Ratio in assay [5] is 2.14.
Regarding `CSc1ccc(S(=O)(=O)N(CC(C)C)C[C@@H](O)[C@H](Cc2ccccc2)NC(=O)CCc2ccc(O)c(O)c2)cc1`, the inhibition at 10 µM in assay [1] amounted to 97%; in assay [3] it was 68%. For the same compound, the IC50 in assay [2] came to 0.00202 µM; in assay [6], 0.00043 µM. Besides, the EC50 in assay [4] amounted to 2.31 µM; in assay [7] it was 8.32 µM. In addition, the Ratio in assay [5] amounted to 1.43.
